Measured values taken from ChEMBL document CHEMBL2029337, “Synthesis and antimicrobial activities of structurally novel S,S'-bis(heterosubstituted) disulfides” (Bioorg Med Chem Lett, 2012).
≈ marks a conversion by molar mass, not a printed value. Calls of active or inactive are those of the source. The rule behind the calls is not given here.

Tests used:
Staphylococcus aureus [1] = experiment: Antibacterial activity against methicillin-susceptible Staphylococcus aureus ATCC 25923 assessed as reduction in bacterial counts at 4 ug/mL after overnight incubation […] (reference value: 7.60 x 10^8 cfu/mL); format: functional
Procedure, shortened: (§1)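 Viability count assay against S. aureus ATCC 25923. All tubes started at 10⁵ cfu/mL, and viable bacteria were counted before and after incubation with disulfide at the line's concentration. Tubes without disulfide served as the growth reference. Performed in triplicate.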

Candida albicans = experiment: Antifungal activity against Candida albicans assessed as reduction in viability by trypan blue staining; format: functional
Procedure, shortened: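 C. albicans was exposed in YNB to a 1, 0.5, 0.25 and 0.125 series, following the NCCLS fungal protocol. Non-viable cells were stained with trypan blue and counted in a cell-counting chamber under a microscope at 40X. Controls were untreated cells in YNB and cells heat-killed in PBS (boiled 5 min).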

Bartonella sp. = experiment: Antibacterial activity against Bartonella ssp. […] by agar dilution method; format: functional
[2] = Antibacterial activity against Francisella tularensis subspecies holarctica LVS after 48 hrs by broth dilution method; format: functional, Francisella tularensis subsp. holarctica LVS
Staphylococcus aureus [3] = experiment: Antibacterial activity against methicillin-resistant Staphylococcus aureus ATCC 43300 assessed as growth inhibition at 50 ug after 24 hrs by agar-diffusion assay in presence of CoA; format: functional, organism-based
Procedure, shortened: (§2)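 Kirby-Bauer well diffusion on an MRSA lawn (0.5 McFarland suspension swabbed onto tryptic soy agar). Four test agents sat in wells equidistant from a centre well holding 1 mg of additive in DMSO; a DMSO-only centre well served as vehicle control. After overnight incubation at 37 °C, the inhibition zones were examined for size or shape change.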

Staphylococcus aureus [4] = experiment: Membrane disrupting activity in methicillin-resistant Staphylococcus aureus ATCC 43300 by scanning electron microscopy; format: functional, organism-based
Procedure, shortened: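 Scanning electron microscopy of MRSA cells before and after disulfide treatment during Kirby-Bauer agar diffusion experiments, assessing external cell morphology and cell-wall integrity.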

Staphylococcus aureus [5] = experiment: Antibacterial activity against methicillin-resistant Staphylococcus aureus ATCC 43300 assessed as growth inhibition at 50 ug after 24 hrs by agar-diffusion assay in presence of valine; format: functional, organism-based; procedure, shortened: as §2
Staphylococcus aureus [6] = experiment: Antibacterial activity against methicillin-resistant Staphylococcus aureus ATCC 43300 assessed as growth inhibition at 50 ug after 24 hrs by agar-diffusion assay in presence of GSH; format: functional, organism-based; procedure, shortened: as §2
Staphylococcus aureus [7] = experiment: Antibacterial activity against methicillin-resistant Staphylococcus aureus ATCC 43300 assessed as growth inhibition at 50 ug after 24 hrs by agar-diffusion assay in presence of glycine; format: functional, organism-based; procedure, shortened: as §2
Staphylococcus aureus [8] = experiment: Antibacterial activity against methicillin-resistant Staphylococcus aureus ATCC 43300 assessed as growth inhibition at 50 ug after 24 hrs by agar-diffusion assay in presence of cystine; format: functional, organism-based
Staphylococcus aureus [9] = experiment: Antibacterial activity against methicillin-resistant Staphylococcus aureus ATCC 43300 assessed as reduction in bacterial counts at 2 ug/mL after overnight incubation by […] (reference value: 4.02 x 10^8 cfu/mL); format: functional
Staphylococcus aureus [10] = experiment: Antibacterial activity against methicillin-susceptible Staphylococcus aureus ATCC 25923 assessed as reduction in bacterial counts at 2 ug/mL after overnight incubation […] (reference value: 7.60 x 10^8 cfu/mL); format: functional; procedure, shortened: as §1
Staphylococcus aureus [11] = experiment: Antibacterial activity against methicillin-susceptible Staphylococcus aureus ATCC 25923 […] by agar dilution method; format: functional
Staphylococcus aureus [12] = experiment: Antibacterial activity against methicillin-resistant Staphylococcus aureus ATCC 43300 assessed as growth inhibition at 50 ug after 24 hrs by agar-diffusion assay in presence of iPrSSiPr; format: functional, organism-based; procedure, shortened: as §2
Staphylococcus aureus [13] = experiment: Antibacterial activity against methicillin-resistant Staphylococcus aureus ATCC 43300 assessed as growth inhibition at 50 ug after 24 hrs by agar-diffusion assay in presence of PPh3; format: functional, organism-based; procedure, shortened: as §2
Staphylococcus aureus [14] = experiment: Antibacterial activity against methicillin-resistant Staphylococcus aureus ATCC 43300 assessed as growth inhibition at 1 mg after 24 hrs by agar-diffusion assay; format: functional, organism-based; procedure, shortened: as §2
Staphylococcus aureus [15] = experiment: Antibacterial activity against methicillin-resistant Staphylococcus aureus ATCC 43300 […] by agar dilution method; format: functional
Staphylococcus aureus [16] = experiment: Antibacterial activity against methicillin-resistant Staphylococcus aureus ATCC 43300 assessed as reduction in bacterial counts at 4 ug/mL after overnight incubation by […] (reference value: 4.02 x 10^8 cfu/mL); format: functional
Staphylococcus aureus [17] = experiment: Antibacterial activity against methicillin-resistant Staphylococcus aureus ATCC 43300 assessed as growth inhibition at 50 ug after 24 hrs by agar-diffusion assay in presence of lysine; format: functional, organism-based; procedure, shortened: as §2
[18] = Cytotoxicity against bovine primary aortic endothelial cells at 20 ug/mL after 48 hrs by MTT assay; format: cell-based, Bos taurus; settings: cattle, endothelial cell
Procedure, shortened: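 Primary bovine aortic endothelial cells were kept in EBM-2 with 10% FBS and penicillin/streptomycin at 37 °C under 5% CO₂. Cells were trypsinized, counted and plated in 96-well dishes, then treated for 48 h. MTT was added and formazan dissolved in DMSO; absorbance was read at 540 nm with 660 nm background. Viability is expressed as percent of untreated control.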

Escherichia coli = experiment: Antibacterial activity against Escherichia coli K-12 […] by agar dilution method; format: functional, organism-based

CC(C)OSSOC(C)C
Activity (Staphylococcus aureus [1]): 2.04 ×10³ CFU/ml
MIC (Candida albicans): 0.5 µg/mL (≈ 2.74 µM)
Activity (Bartonella sp.): inactive
MIC [2]: 4 µg/mL (≈ 21.9 µM)
growth inhibition (GI) (Staphylococcus aureus [3]): inactive
Activity (Staphylococcus aureus [4]): inactive
growth inhibition (GI) (Staphylococcus aureus [5]): Active
growth inhibition (GI) (Staphylococcus aureus [6]): inactive
growth inhibition (GI) (Staphylococcus aureus [7]): Active
growth inhibition (GI) (Staphylococcus aureus [8]): inactive
Activity (Staphylococcus aureus [9]): >1.2 ×10⁶ CFU/ml
Activity (Staphylococcus aureus [10]): 3.86 ×10⁴ CFU/ml
MIC (Staphylococcus aureus [11]): 1 µg/mL (≈ 5.49 µM)
growth inhibition (GI) (Staphylococcus aureus [12]): Active
growth inhibition (GI) (Staphylococcus aureus [13]): Active
growth inhibition (GI) (Staphylococcus aureus [14]): Active
MIC (Staphylococcus aureus [15]): 0.5 µg/mL (≈ 2.74 µM)
Activity (Staphylococcus aureus [16]): 2.88 ×10³ CFU/ml
growth inhibition (GI) (Staphylococcus aureus [17]): Active
Activity [18]: Non-toxic
Activity (Escherichia coli): inactive
